The text below walks through data of ChEMBL document CHEMBL2412973, “Design, synthesis, and anti-tumor activities of novel triphenylethylene-coumarin hybrids, and their interactions with Ct-DNA” (Bioorg Med Chem Lett, 2013).

pIC50: −log10 of the molar value. Activity calls are given as the source filed them. The calls are words filed in the database; no cut-off is given here.

The subject of series [1] is DNA. Description: Binding affinity to calf thymus DNA in phosphate buffer at pH 7.4 assessed as change in melting temperature at 5 uM after 10 mins by thermal denaturation method. It counts as nucleic-acid assay. The conditions noted are these: Bos taurus. In outline:
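Thermal denaturation: Ct-DNA 5.0×10^-5 M with or without compound at 5.0×10^-6 M, phosphate buffer (1 mM, pH 7.4) with 5 mM NaCl and 4% DMSO; melting curves recorded, Tm taken as temperature at which half the DNA melts; ΔTm relative to free Ct-DNA.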

Series [2] deals with DNA. The series is described as follows: Binding affinity to calf thymus DNA in phosphate buffer at pH 7.4 at 5 uM after 10 mins by fluorescence spectroscopy. The format is nucleic-acid assay. The conditions noted are these: Bos taurus. The method in brief: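 Compound at 5.0×10^-6 M, excited at 329–336 nm depending on compound, titrated with Ct-DNA (0–90 μM) in 10 mM phosphate buffer pH 7.4, 50 mM NaCl, 4% DMSO, 25 °C; emission near 455 nm; F/F0 plotted against DNA concentration, Stern-Volmer analysis gives binding efficiency.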

Series [3] deals with DNA. The series is described as follows: Binding affinity to calf thymus DNA in phosphate buffer at pH 7.4 assessed as intercalation in DNA at 20 uM after 10 mins by circular dichroism method. As to conditions: Bos taurus. It counts as nucleic-acid assay. The method in brief: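 CD spectra of Ct-DNA (5.0×10^-5 M) with and without compound (2.0×10^-5 M) recorded in 10 mM phosphate buffer pH 7.4 containing 50 mM NaCl and 4% DMSO at 25 °C.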
A general note: Circular dichroism is widely used to follow secondary structure.

The subject of series [4] is DNA. Description: Binding affinity to calf thymus DNA in phosphate buffer at pH 7.4 assessed as hypochromic effect at 1.0 x 10^-5 M by UV-visible spectroscopy. The format is nucleic-acid assay. The conditions noted are these: Bos taurus. The method in brief: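 Compound at 1.0×10^-5 M titrated with Ct-DNA (0–180 μM) in 10 mM phosphate buffer pH 7.4, 50 mM NaCl, 4% DMSO, 25 °C; UV-Vis absorption change at absorption maximum, hypochromicity percentage derived, binding fitted.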

In series [5] the test system is HL-60. Description: Antiproliferative activity against human HL60 cells after 48 hrs by MTT assay. The format is functional, cell-based. As to conditions: HL-60, 48 h. Background: Tetrazolium dyes change colour on reduction, which living cells bring about.
The test system of series [6] is Bel-7402. The series is described as follows: Antiproliferative activity against human Bel7402 cells after 48 hrs by MTT assay. The format is functional, cell-based. As to conditions: Bel-7402, 48 h.
In series [7] the test system is A549. Description: Antiproliferative activity against human A549 cells after 48 hrs by MTT assay. It counts as functional, cell-based. The conditions noted are these: A549, 48 h.
For series [8], the system named is K562. The series is described as follows: Antiproliferative activity against human K562 cells after 48 hrs by MTT assay. The format is functional, cell-based. The conditions noted are these: K562, 48 h.
Series [9] relates to MCF7. Description: Antiproliferative activity against human MCF7 cells after 48 hrs by MTT assay. The format is functional, cell-based. As to conditions: MCF7, 48 h.
Series [10] in a line: Cytotoxicity against mouse Osteoblasts at 100 uM after 48 hrs by MTT assay. The format is cell-based. The conditions noted are these: osteoblast. The method in brief:
(§1)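 Primary osteoblasts isolated from newborn mouse skull, exposed to compound for 48 h; cell death measured by MTT; % cytotoxicity versus untreated cells, mean ± SEM of six replicates, significance by p-value.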

A short description of series [11]: Cytotoxicity against mouse Osteoblasts at 40 uM after 48 hrs by MTT assay. The format is cell-based. As to conditions: osteoblast. The method in brief:
as §1

Series [12] can be described thus: Cytotoxicity against mouse Osteoblasts at 20 uM after 48 hrs by MTT assay. It counts as cell-based. As to conditions: osteoblast. In outline:
as §1

The nature of series [13]: Cytotoxicity against mouse Osteoblasts at 1 uM after 48 hrs by MTT assay. The format is cell-based. As to conditions: osteoblast. The method in brief: as §1
A short description of series [14]: Cytotoxicity against mouse Osteoblasts at 10 uM after 48 hrs by MTT assay. The format is cell-based. The conditions noted are these: osteoblast. In outline: as §1

As for `O=c1oc2cc(OCCN3CCOCC3)ccc2c(-c2ccc(OCCN3CCOCC3)cc2)c1-c1ccccc1`, the ΔTm (commonly the change in melting temperature against a reference sample) in series [1] was 2 °C. The values for the Activity in series [2] and in series [4] were 2.68 ×10² /M and 13%, respectively. For the same compound, in [3], the outcome was Active. In addition, the pIC50 in series [5], in [6], in [7], in [8] and in series [9] was under 4.00 each time.

Turning to `CCN(CC)CCOc1ccc(-c2c(-c3ccccc3)c(=O)oc3cc(OC)ccc23)cc1`, the pIC50 – broadly, the negative decadic logarithm of the IC50, by convention in mol/L – was 4.22 in series [7], 4.05 in series [8] and 4.12 in [9].

As for `O=c1oc2cc(OCCN3CCCC3)ccc2c(-c2ccc(OCCN3CCCC3)cc2)c1-c1ccccc1`, the Activity in series [10] is 36.1%; in series [11], 18.2%; in [12], 10.1%; in [13], -5.1%; in series [14], -6.7%. For the same compound, the pIC50 in [5] was 5.23; in [6], 5.06; in [7], 5.20; in series [8] it was 5.34; in series [9], 4.91.

`CC/C(=C(\c1ccccc1)c1ccc(OCCN(C)C)cc1)c1ccccc1` [TAMOXIFEN] gave a pIC50 in series [9] of 4.87.

As to `O=c1oc2cc(OCCN3CCCCC3)ccc2c(-c2ccc(OCCN3CCCCC3)cc2)c1-c1ccccc1`, the ΔTm in series [1] was 4.3 °C. For the same compound, the Activity in series [2] is 4.21 ×10³ /M; in series [4], 23%; in series [10] it was 39.2%; in series [11] it was 14.2%; in [12] it was 7.4%; in series [13], -8%. Further, the Activity in series [14] was -2.6%. The outcome in [3] was Active. Also, the pIC50 in [5] is 5.28; in series [6], 5.09; in series [7] it was 5.18; in [8], 5.54; in series [9], 4.94.

Consider `O=c1oc2cc(OCCN3CCCCC3)ccc2c(-c2ccc(OCCN3CCCCC3)cc2)c1-c1ccc(OCCN2CCCCC2)cc1`, for which the thermal shift (ΔTm) in series [1] came to 8.8 °C. Further, the values for the Activity in series [2] and in series [4] were 3.16 ×10⁴ /M and 25%, respectively. The result in series [3] was Active. The pIC50 was 4.25 in series [7], 4.40 in series [8] and 4.32 in [9].

On to `CCN(CC)CCOc1ccc(-c2c(-c3ccc(OCCN(CC)CC)cc3)c3ccc(OCCN(CC)CC)cc3oc2=O)cc1`, for which the pIC50 in series [7] was 4.35; in series [8] it was 4.38; in series [9] it was 4.16.

For `O=c1oc2cc(O)ccc2c(-c2ccc(O)cc2)c1-c1ccc(O)cc1`, the pIC50 in series [7], in [8] and in series [9] was under 4.00 throughout.

Regarding `COc1ccc2c(-c3ccc(O)cc3)c(-c3ccccc3)c(=O)oc2c1`, the pIC50 in [7], in series [8] and in series [9] was under 4.00 throughout.

On to `O=c1oc2cc(OCCN3CCCC3)ccc2c(-c2ccc(O)cc2)c1-c1ccccc1`, for which the results for the pIC50 in [7], in series [8] and in series [9] were 4.27, 4.35 and 4.30, respectively.

Take `O=c1oc2cc(O)ccc2c(-c2ccc(O)cc2)c1-c1ccccc1`: the ΔTm in series [1] was 1.1 °C. For the same compound, the Activity in series [2] came to 5.41 ×10² /M; in [4], 8%. Besides, the outcome in series [3] was inactive. For the same compound, the pIC50 in [7], in series [8] and in series [9] was under 4.00 throughout.

`CCN(CC)CCOc1ccc2c(-c3ccc(O)cc3)c(-c3ccccc3)c(=O)oc2c1`: the pIC50 in [7], in series [8] and in series [9] was under 4.00 in each case.

For `O=c1oc2cc(OCCN3CCOCC3)ccc2c(-c2ccc(O)cc2)c1-c1ccccc1`, the pIC50 in series [7] was 4.03; in series [8], under 4.00; in series [9], under 4.00.

As to `O=c1oc2cc(OCCN3CCCC3)ccc2c(-c2ccc(OCCN3CCCC3)cc2)c1-c1ccc(OCCN2CCCC2)cc1`, the negative logarithm of the IC50 (pIC50) was 4.06 in series [7], 4.12 in series [8] and 4.03 in series [9].

With `O=c1oc2cc(OCCN3CCOCC3)ccc2c(-c2ccc(OCCN3CCOCC3)cc2)c1-c1ccc(OCCN2CCOCC2)cc1`, the pIC50 in series [7], in [8] and in series [9] was under 4.00 each time.

Regarding `COc1ccc2c(-c3ccc(OCCN4CCCCC4)cc3)c(-c3ccccc3)c(=O)oc2c1`, the ΔTm in [1] came to 3.2 °C. The Activity in series [2] was 3.12 ×10³ /M; in series [4], 12%. In addition, the outcome in series [3] was Active. Moreover, the figures for the pIC50 in series [7], in series [8] and in series [9] were 4.63, 4.71 and 4.53, respectively.

For the compound `COc1ccc2c(-c3ccc(OCCN4CCOCC4)cc3)c(-c3ccccc3)c(=O)oc2c1`, the negative logarithm of the IC50 (pIC50) in series [7], in series [8] and in series [9] was under 4.00 in each case.

With `COc1ccc2c(-c3ccc(OCCN4CCCC4)cc3)c(-c3ccccc3)c(=O)oc2c1`, the negative-log IC50 (pIC50) is 4.05 in series [7], 4.03 in [8] and under 4.00 in series [9].

Take `O=c1oc2cc(OCCN3CCCCC3)ccc2c(-c2ccc(O)cc2)c1-c1ccccc1`: the pIC50 in series [7] is 4.04; in series [8] it was 4.09; in series [9] it was 4.06.

Regarding `CCN(CC)CCOc1ccc(-c2c(-c3ccccc3)c(=O)oc3cc(OCCN(CC)CC)ccc23)cc1`, the Activity in [10] is given as 42.2%; in series [11], 20.6%; in series [12], 12.2%; in series [13] it was -3.1%; in [14], 3.2%. The pIC50 in series [5] is 5.40; in [6], 5.09; in series [7] it was 5.08; in series [8], 5.42; in series [9], 5.10.
